# EBI2 block – antagonists of human EBI2 receptor; P32249; EBI2 beta-arrestin recruitment, luminescence, 7a,25-OHC stimulated; inhibition, % at 5 µM; 360,000 compounds, 0.81% hits; AID 651636; in the data active = inhibition above about 38%;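 note: enzyme fragment complementation signal reports receptor beta-arrestin coupling in cells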
# CXCR6 inh – inhibitors of human CXCR6 receptor; O00574; CHO-K1 PathHunter CXCR6 beta-arrestin, luminescence; inhibition, % at 20 µM; 360,000 compounds, 0.36% hits; AID 602244; in the data active = inhibition above about 34%, passing the limit was not always enough;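 note: antagonist mode with CXCL16 agonist at 10 nM final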
# APJ antag – antagonists of human APJ apelin receptor. inhibition, % at 20 µM. CHO-K1 APJ beta-arrestin complementation, luminescence. P35414. 330,000 compounds, 0.32% hits;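 active = inhibition above about 40% at 20 µM, limit read from the data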;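 note: cells challenged with 10 nM apelin-13 agonist together with compound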
# CCR6 antag – antagonists of human CCR6 receptor; inhibition, % at 20 µM; P51684; AID 493098; 340,000 compounds, 0.49% hits; CHO-K1 CCR6 PathHunter beta-arrestin, luminescence, CCL20-stimulated;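 active = compounds whose inhibition of the agonist-driven luminescence signal at 20 µM reaches about 50%, limit read from the data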;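 note: cells stimulated with CCL20 at 14 nM final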
# Target sequence (P51684 whole entry, looked up): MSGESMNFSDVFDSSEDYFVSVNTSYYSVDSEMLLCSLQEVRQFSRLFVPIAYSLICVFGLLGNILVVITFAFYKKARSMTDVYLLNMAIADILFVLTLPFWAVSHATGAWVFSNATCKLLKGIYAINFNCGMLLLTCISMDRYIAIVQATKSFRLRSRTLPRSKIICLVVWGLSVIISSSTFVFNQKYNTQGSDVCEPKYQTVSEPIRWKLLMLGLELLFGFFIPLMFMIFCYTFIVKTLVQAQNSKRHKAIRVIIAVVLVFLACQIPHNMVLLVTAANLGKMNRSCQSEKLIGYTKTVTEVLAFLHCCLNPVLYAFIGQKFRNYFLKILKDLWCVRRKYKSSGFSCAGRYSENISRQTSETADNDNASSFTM
# APJ ag – APJ receptor agonism; P35414; CHO-K1 APJ PathHunter beta-arrestin, luminescence; 0% DMSO wells, 100% apelin; activation, % at 20 µM; 330,000 compounds, 0.11% hits; AID 2520;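 active = activation more than six SD over the plate average, tested at 20 µM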
#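 Incubation: overnight seeding, 90 min compound at 25 °C, 1 h detection; test system: PathHunter CHO-K1 APJ (AGTRL-1) beta-arrestin reporter cells; amount: 1000 cells/well; doses: one dose, 20 µM compound, 1% DMSO; measured by: beta-gal luminescence; measure: agonist-driven arrestin binding to APJ; benchmarks: negative DMSO alone, positive Apelin-13 at 10 nM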
# APJ ag confirm – confirmation of human APJ apelin receptor agonists. shares compounds with APJ ag. CHO-K1 APJ PathHunter beta-arrestin, luminescence. activation, % at 20 µM. 310 compounds, 10% hits. AID 2764;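 active = activation above 40%, taking the highest of four retests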
# Numbers stand for hits; – = inactive; · = no result given. An excerpt weighted towards active compounds, which were near 1.5% of everything screened.
SMILES,EBI2 block,CXCR6 inh,APJ antag,CCR6 antag,APJ ag,APJ ag confirm
Cc1cccc(C(=O)OCC(=O)c2ccc(CC(=O)N3CCOCC3)s2)c1C,–,–,–,–,–,·
Cc1cccc([C@@H]2[C@@H]3C(=O)N(Cc4ccccc4)C(=O)[C@@H]3[C@]3(C)C(=O)N(c4ccc(C(F)(F)F)cc4)C(=O)N23)c1,–,–,–,–,–,·
COc1ccccc1C/C(N)=N/OC(=O)c1cccc([N+](=O)[O-])c1,–,–,–,–,11,–
Cc1ccccc1C(=O)O/N=C/c1c(N2CCOCC2)n(C)c2ccccc12,–,–,–,–,15,–
CCN(CC)c1ccc2c(C)c(Cl)c(=O)oc2c1,–,–,–,–,–,·
COC(=O)c1ccc(CNC(=O)CN2C(=O)NC(Cc3ccccc3)(c3ccccc3)C2=O)cc1 (stereo unspecified),–,–,·,·,·,·
CC1=NOC(=O)/C1=C/c1ccc(-c2ccc(Cl)cc2)o1,–,64.2,–,·,20.1,–
O=c1c2ccccc2sn1-c1ccc(S(=O)(=O)N2CCCCC2)cc1,–,–,–,–,–,·
CCCCCCc1cc2cc(-c3nnc(-c4ccccc4O)o3)c(=O)oc2cc1O,–,–,–,–,24.5,51.9
c1ccc(/N=C2\N=C(Nc3ccccn3)c3ccccc32)nc1,–,–,–,56,–,·
c1ccc(CNc2nc(NCc3ccccc3)c3ccccc3n2)cc1,–,–,–,–,28,–
COc1ccc(Br)cc1S(=O)(=O)N(CC(=O)N1CCOCC1)c1ccccc1,–,–,–,–,–,·
CCOc1ncccc1C(=O)Nc1cc(S(=O)(=O)N2CCCCC2)ccc1OC,–,–,–,–,25,–
CCCCCc1ccnc(CC(=O)c2ccc(OC)cc2)c1,–,–,·,–,·,·
COc1ccc(N2C(=O)CC(Cc3ccccc3)C2=O)cc1 (stereo unspecified),–,–,–,–,–,·
CN(C)CCCNCC(=O)c1c(-c2ccccc2)n(C)c2ccccc12,–,–,·,–,·,·
COc1ccc(C(=O)O/N=C(\N)Cc2ccc(Cl)cc2)cc1OC,–,–,–,–,12,–
CC(C)(C)c1ccc(C(=O)N2CCC(NC(=O)c3ccccc3)CC2)cc1,–,–,–,–,–,·
COc1cc(CN2C[C@@H](CO)O[C@@H](n3cnc4c(N(C)C(C)C)ncnc43)C2)cc(OC)c1OC,–,–,·,·,·,·
CSc1ccc(C(=O)C2CCCN(C(=O)c3ccc4c(c3)no[n+]4[O-])C2)cc1 (stereo unspecified),–,–,–,–,18,44
CCn1c(CC(=O)Nc2ccc(C)c(Cl)c2)nnc1SCC(=O)Nc1nc(C)cs1,–,–,–,–,20,–
COc1cc(-c2cc(=O)c3c(O)c(OC)c(OC)c(O)c3o2)ccc1O,–,–,–,–,28,–
CC1=NOC(=O)/C1=C\c1ccc(-c2cc(Cl)ccc2Cl)o1,–,57.2,–,74.3,65.8,–
CCc1nc2ccc(C(=O)NC3CCC(C)CC3)cc2nc1CC (stereo unspecified),–,–,–,–,–,·
CN1CCN(c2ccc(NC(=S)NC(=O)c3cccc4ccccc34)cc2)CC1,–,–,–,–,28,–
SMILES,EBI2 block,CXCR6 inh,APJ antag,CCR6 antag,APJ ag,APJ ag confirm
O=C(Nc1ccccc1N1CCOCC1)c1ccccc1[N+](=O)[O-],–,–,–,–,–,·
Fc1ccc(CNC(=S)Nc2ccc(Cl)cc2Cl)cc1,–,–,–,–,–,·
CCCCOCCCNC(=O)C[C@@H]1C[C@@]2(C(=O)OC)CC(C)(C)CC=C2N(Cc2ccco2)C1=O,–,·,·,·,·,·
COc1ccc(CC(=O)Nc2cccc(-c3nnc(-c4ccc(C)cc4)o3)c2)cc1OC,–,–,–,–,28.2,–
CC(=NNC(=S)N1CCCCC1)c1ccccn1,–,–,·,·,·,·
O=C(N/N=C/c1cccc2nccnc12)c1ccncc1,–,–,–,–,–,·
COc1ccc(/C(N)=N/OC(=O)c2ccc([N+](=O)[O-])c(C)c2)cc1OC,–,–,–,–,11,–
OCC1(CCc2ccccc2)CCCN(CCCc2ccccc2)C1 (stereo unspecified),–,–,–,–,–,·
COc1ccc(-c2nc(-c3ccc(NC(=O)c4ccc(Br)o4)cc3)no2)cc1OC,–,–,–,–,47,–
C#CCOCCOCCOCCNc1nc(N2CCN(C(=O)CCCCCCCCCCNC(=O)[C@H]([C@@H](C)CC)n3cc(CCCCN=C(N)N)nn3)CC2)nc(N2CCN(C(=O)CCCCCCCCCCNC(=O)[C@H](CCCCN)n3cc(C)nn3)CC2)n1,·,·,40.2,–,82.6,–
CCOC(=O)c1c(C)[nH]c(C(=O)OCC(=O)Nc2sccc2C(N)=O)c1C,–,–,–,–,31.5,–
Cc1ccc(NC(=O)C/C(N)=N/OC(=O)c2ccccc2)cc1,–,–,–,–,11,–
O=[N+]([O-])c1ccc(/C=N/n2c(COc3ccccc3)n[nH]c2=S)cc1,–,–,–,–,14.2,–
C/C(=N/NC(=O)CN(c1ccccc1)S(=O)(=O)c1ccccc1)c1ccccc1O,–,–,–,–,–,·
Clc1ccc(CN2CCc3c([nH]c4ccccc34)C2)cc1Cl,–,–,–,–,85.2,–
COc1ccc(/C(N)=N/OC(=O)c2cccs2)cc1OC,–,–,–,–,18,–
O=S(=O)(NCCOc1ccccc1Cl)c1ccc2oc3ccccc3c2c1,–,–,–,–,–,·
COc1cc(C(=O)NC(=S)N(C)Cc2ccccc2)cc(OC)c1OC,–,–,–,–,–,·
N/C(=N\OC(=O)c1cc(-c2ccccc2)nc2ccccc12)c1ccc(Cl)cc1,–,–,–,–,16,–
O=C(CCC(=O)N(CC(=O)NC1CCCC1)c1ccccc1F)Nc1nccs1,–,–,–,–,–,·
CN1C2C=C3C(C#N)=C(N)C(C#N)(C#N)[C@@H](c4ccc(Cl)cc4)[C@@H]3C1CC2 (stereo partly specified),–,–,–,–,–,·
CCOC(=O)CSc1nc2ccc(Nc3nc(N4CCOCC4)nc(N4CCOCC4)n3)cc2s1,–,–,–,–,18.7,–
COC(=O)c1ccc2c(=O)n(CCCCCC(=O)N3CCN(c4ccc(F)cc4)CC3)c(=O)[nH]c2c1,–,–,–,–,46.8,–
Cc1ccc(-n2nnnc2C(Cl)(Cl)c2nnnn2-c2ccc(C)cc2)cc1,–,–,–,51.6,33.7,40.8
Cc1cc(C)c(NC(=O)COC(=O)c2ccncc2)c(C)c1,–,–,–,–,–,·
SMILES,EBI2 block,CXCR6 inh,APJ antag,CCR6 antag,APJ ag,APJ ag confirm
COc1ccc(C(=O)NC(C)Cc2c[nH]c3ccccc23)cc1 (stereo unspecified),–,–,·,·,·,·
O=C(O)c1ccc(-c2ccc(/C=N/Nc3ccc([N+](=O)[O-])cc3)o2)cc1,–,–,–,–,–,·
O=C(Nc1ccccc1N1CCOCC1)c1ccc([N+](=O)[O-])s1,–,–,–,–,10.2,–
Cc1ccc(S(=O)(=O)Nc2nc(-c3ccccc3)cs2)cc1,–,–,–,–,30,55
Cc1cccc(S(=O)(=O)NC(=O)C2(C)CCN2C(=O)Cc2cc(F)ccc2F)c1 (stereo unspecified),–,–,·,·,·,·
Cn1c(NCc2c[nH]c3ccccc23)nc2ccccc21,–,–,–,–,22.4,–
COC(=O)[C@]12CCCCC=C1N(Cc1ccc3c(c1)OCO3)C(=O)[C@H](CC(=O)NCC1CCCCC1)C2,–,·,·,·,·,·

# Assay outcomes from PubChem.
